LEDGF integ inh = blocks HIV-1 LEDGF/p75-dependent DNA integration | inhibition, % at 3.7 µM | TR-FRET IN-LEDGF/p75 DNA integration, Eu/Cy5 | 370,000 compounds, 0.64% hits;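 active means inhibition above the screen-wide mean plus 3 SD, cut at about 13% in these data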;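 further: signal is the Cy5 over europium emission ratio at 671 and 618 nm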
TCR CD3 inh = human TCR-CD3 binding inhibition; inhibition, % at 9.4 µM; TAMRA-labeled TCR probe fluorescence, biochemical; 360,000 compounds, 0.37% hits; AID 651800; in the data active means inhibition above about 19%;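 further: recombinant mutant TCR 2C K166C tagged with TAMRA read by polarization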
ABHD4 inh = inhibitors of mouse ABHD4; Q8VD66; purified mABHD4, FP-Rh probe fluorescence polarization; inhibition, % at 8.92 µM; 370,000 compounds, 0.54% hits; AID 720543;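 active means inhibition exceeding the mean over every tested compound plus 3 SD, cut at about 30% in these data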
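Doses – 8.92 µM, single dose · Material – wild-type mouse ABHD4 protein · Replication – single well per compound (singlicate) · Measure – percent inhibition of probe binding, normalized to plate controls · Schedule – 45 min compound pre-incubation plus 60 min probe step, 25 °C · Detection – fluorescence polarization with parallel and perpendicular emission, 525/598 nm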
TDP2 absorb = blocks human TDP2 phosphodiesterase activity | 370,000 compounds, 0.34% hits | O95551 | recombinant TDP2, T5PNP hydrolysis, p-nitrophenol absorbance 415 nm | AID 720702 | inhibition, % at 12.8 µM;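 active means inhibition above the mean of all tested compounds plus 3 SD, set per campaign, cut at about 25% in these data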
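test system = human TDP2 enzyme | input = TDP2 enzyme at 120 nM final | medium = 50 mM Tris-HCl pH 7.5 with Mg2+, KCl, DTT, BSA | also added = T5PNP substrate, 5 mM | times = 2 h at 37 °C | technique = epi absorbance | benchmarks = high control without enzyme, low control DMSO plus TDP2 | replication = each compound tested once, singlicate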
HTRA1 inh = HTRA1 (human) protease inhibition; Q92743; recombinant HTRA1, FP-rhodamine activity-based probe, fluorescence polarization; inhibition, % at 5.96 µM; 340,000 compounds, 0.5% hits; in the data active means inhibition above about 36%
SIAE inh = blocks human sialic acid acetylesterase | SIAE FP-Rh probe binding, fluorescence polarization | AID 1053197 | inhibition, % at 9.66 µM | 370,000 compounds, 0.69% hits;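 active means inhibition above a cutoff: mean of compounds within the control limits plus 3 SD of those, cut at about 17% in these data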
Target sequence (Q9HAT2 whole entry, looked up): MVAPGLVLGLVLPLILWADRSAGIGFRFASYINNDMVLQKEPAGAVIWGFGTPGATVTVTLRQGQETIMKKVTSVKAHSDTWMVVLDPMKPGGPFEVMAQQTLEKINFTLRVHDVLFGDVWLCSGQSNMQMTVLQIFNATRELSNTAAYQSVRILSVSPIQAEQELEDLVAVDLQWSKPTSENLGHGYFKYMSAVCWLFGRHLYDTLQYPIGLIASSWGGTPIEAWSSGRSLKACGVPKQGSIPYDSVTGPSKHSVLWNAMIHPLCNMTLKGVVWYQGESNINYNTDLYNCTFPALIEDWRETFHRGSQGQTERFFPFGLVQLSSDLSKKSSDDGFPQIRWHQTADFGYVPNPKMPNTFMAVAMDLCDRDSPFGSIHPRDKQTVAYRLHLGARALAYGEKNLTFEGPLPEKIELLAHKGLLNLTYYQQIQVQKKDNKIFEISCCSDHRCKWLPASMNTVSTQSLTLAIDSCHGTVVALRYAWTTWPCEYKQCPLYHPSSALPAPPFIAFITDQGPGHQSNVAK
SIAE confirm = human SIAE inhibition, confirmation; shares compounds with SIAE inh; SIAE FP-Rh activity-based probe, fluorescence polarization; inhibition, % at 9.66 µM; 2,300 compounds, 13% hits; AID 1117263;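 active means mean inhibition of the replicates above the hit cutoff set in the primary screen, cut at about 17% in these data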;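 further: inhibitors lower polarization as more probe stays unbound to SIAE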
Numbers stand for hits; 0 = inactive; - = not tested or not shown. Shown are actives, neighbours in structure and some others; about 2.2% of the full set was active somewhere.

SMILES | LEDGF integ inh | TCR CD3 inh | ABHD4 inh | TDP2 absorb | HTRA1 inh | SIAE inh | SIAE confirm
Cc1c(C(=O)NCc2cccs2)sc(=O)n1Cc1ccc(S(=O)(=O)N(C)C)cc1 | 0 | 0 | 0 | 0 | - | 0 | -
O=C(N/N=C/c1c(O)ccc2ccccc12)Nc1ccccc1 | 0 | 0 | 0 | 0 | - | 52 | 49
Cc1ccc(NC(=O)C2CCCN2C(=O)NC2CCCCC2)cc1F (configuration not stated) | 0 | 0 | 0 | 0 | 0 | 0 | -
Cc1c(O)ccc(/C(Cc2ccc3ccccc3n2)=N\O)c1O | 0 | 0 | 0 | 0 | 0 | 51.9 | 42.2
CN(CC(=O)Nc1cccc(F)c1)C(=O)c1ccc(C2SCCS2)cc1 | 0 | 0 | 0 | 0 | 0 | 20.3 | 47.7
N/C(=N\O)c1cn(Cc2ccccc2Cl)c2ccccc12 | 0 | 0 | 0 | 0 | 0 | 0 | -
Cc1cccc(-c2cccc3c4c([nH]c23)[C@@H]2C[C@H](N(C)C(=O)c3ccco3)[C@H]([C@H](C)O)C(=O)N2CC4)c1 | 0 | - | 0 | 0 | - | 0 | -
COc1cc(N=Nc2cccc(S(N)(=O)=O)c2)c2ccccc2c1N | 0 | 0 | 0 | 0 | 0 | 26.1 | 0
COC1=C(Nc2ccc(OC)cc2)C(=O)C(OC)=C(Nc2ccc(OC)cc2)C1=O | 0 | 0 | 0 | 0 | 0 | 0 | -
Nc1ccn([C@@H]2O[C@H](C(=O)N[C@H](Cc3ccccc3)C(=O)N3CCN(C(=O)N4CCCCC4)CC3)[C@@H](O)[C@H]2O)c(=O)n1 | 0 | 0 | 0 | 0 | - | 23 | 18
COc1cccc(NC(=O)Nc2cccs2)c1 | 0 | 0 | 0 | 0 | 0 | 0 | -
O=C(c1ccc(Br)o1)N1CCC(Cc2ccccc2)CC1 | 0 | 0 | 0 | 0 | 0 | 0 | -
CCOc1ccc(NC(=O)CCC(=O)Nc2cc(OC)c(NC(=O)c3ccco3)cc2OC)cc1 | 0 | 0 | 0 | 0 | 0 | 19.0 | 0
O=C(Nc1cccc(/C=C/c2ccccn2)c1)c1ccc(-n2cncn2)c([N+](=O)[O-])c1 | 0 | 0 | 0 | 0 | 0 | 19.3 | 0
Cc1ccc(OCC(=O)Nc2cccc3nsnc23)c(C)c1 | 0 | 0 | 0 | 0 | 0 | 32.8 | 0
CC(=O)c1c(C)[nH]c(C(=O)NCCc2ccc(Cl)cc2)c1C | 0 | 0 | 0 | 0 | 0 | 0 | -
COC(C(=O)Nc1ccnn1C1CCN(Cc2ccc(CO)o2)CC1)c1ccccc1 (configuration not stated) | 0 | 0 | 0 | 0 | 0 | 0 | -
CCc1ccccc1NC(=O)c1onc(C)c1Cl | 0 | 0 | 0 | 0 | 0 | 32.1 | 0
COC(=O)[C@]12C[C@H](CC(=O)N3CCOCC3)C(=O)N(Cc3ccccc3)C1=C[C@H](COCc1ccccc1)O[C@@H]2C | 0 | - | 0 | 0 | - | 0 | -
O=C(CCN1CCOCC1)N1CCCC(Nc2ccc(F)cc2)C1 (configuration not stated) | 0 | 0 | 0 | 0 | 0 | 18 | 0
Cn1c(CCN2CCN(c3ccccn3)CC2)nc2cc(NC(=O)COc3ccccc3)ccc21 | 0 | 0 | 0 | 0 | 0 | 69.8 | 0
COc1ccccc1CNC(=O)CN1C(=O)NC2(CCCCCCC2)C1=O | 0 | 0 | 0 | 0 | 0 | 0 | -
COc1ccc(C(=O)Oc2ccc3c(C)cc(=O)oc3c2C(C)=O)cc1 | 0 | 0 | 0 | 0 | 0 | 17.4 | 0
CCc1cc(/C(Cc2csc(C)n2)=N/O)c(O)cc1O | 0 | 0 | 0 | 0 | 0 | 19 | 0
CC(=O)CC[C@@H]1CC[C@]2(CCCN(C(=O)C3CCCCC3)C2)O1 | 0 | - | 0 | 0 | - | 0 | -
SMILES | LEDGF integ inh | TCR CD3 inh | ABHD4 inh | TDP2 absorb | HTRA1 inh | SIAE inh | SIAE confirm
CCN1C(=O)/C(=C2/C(=O)N3c4c(cc(OC(C)=O)cc42)C(C)=CC3(C)C)SC1=S | 0 | 0 | 0 | 0 | 0 | 17.1 | 0
COC(=O)[C@]12C[C@H](CC(=O)NCc3ccc(C)o3)C(=O)N(Cc3ccccc3)C1=C[C@H](C1CCCC1)O[C@@H]2C | 0 | 0 | 0 | 0 | - | 0 | -
O=C(/C=C/c1ccccc1Cl)NCCCn1ccnc1 | 0 | 0 | 0 | 0 | 0 | 0 | -
Cc1ccccc1/C=N/Nc1ccnc2cc(Cl)ccc12 | 0 | 0 | 0 | 0 | 0 | 26 | 31
O=C(CCc1ccccc1)N[C@H]1[C@H](OCc2ccccc2)CCC[C@@]12C(=O)N(Cc1ccccc1)c1ccccc12 | 0 | - | 0 | 0 | - | 0 | -
Cc1ccc(C(=O)NCc2cccc(C(F)(F)F)c2)cc1S(=O)(=O)N1CCCCC1 | 0 | 0 | 0 | 0 | 0 | 25 | 0
COc1ccc2[nH]c(C)c(CCNC(=S)Nc3ccccc3C)c2c1 | 0 | 0 | 0 | 0 | 0 | 0 | -
Cc1nn(-c2cccc(Cl)c2)c2nc(C(F)(F)F)[nH]c(=O)c12 | 0 | 0 | 0 | 0 | 0 | 0 | -
COc1ccc(/C=N/NC(=O)c2cc(-c3ccccc3)nc3ccccc23)c(C(=O)O)c1OC | 0 | 0 | 0 | 0 | 0 | 0 | -
COc1ccc(-c2csc(NC(=S)NC(=O)c3ccc(S(=O)(=O)N(C)C)cc3)n2)cc1OC | 0 | 0 | 0 | 0 | 0 | 0 | -
O=C(NC1CCCCN(Cc2cccc(Cl)c2)C1=O)c1cccs1 (configuration not stated) | 0 | - | 0 | 0 | - | 0 | -
CC(=O)c1ccc(NCC(=O)N2CCN(S(=O)(=O)c3ccccc3)CC2)cc1 | 0 | 0 | 0 | 0 | 0 | 0 | -
Cc1ccc(O)c(Nc2c3ccccc3nc3ccccc23)c1 | 0 | 0 | 0 | 0 | 0 | 36.6 | 0
C=CCn1c(COc2ccccc2)nnc1SCC(=O)Nc1ccc(S(=O)(=O)Nc2cc(C)nc(C)n2)cc1 | 0 | - | 0 | 0 | - | 0 | -
CCCCOCCCNc1ncnc2c1[nH]c1ccccc12 | 0 | 0 | 0 | 0 | 0 | 18 | 0
Cc1cc(=O)c2c(ccc3c(=O)cc(C)[nH]c32)[nH]1 | 0 | 0 | 0 | 0 | - | 0 | -
CC(C)CC(=O)N1CCN(Cc2ccc(Br)cc2)CC1 | 0 | 0 | 0 | 0 | 0 | 0 | -
Cc1cccc(C)c1NC(=O)C1c2ccccc2OCC(=O)N1CCc1c[nH]c2ccccc12 (configuration not stated) | 0 | 0 | 0 | 0 | - | 0 | -
CC(=O)N1CCC2(CC1)C/C(=N\NC(=S)Nc1ccc(C)cc1)c1cc(O)ccc1O2 | 0 | 0 | 0 | 0 | 0 | 26 | 0
O=Cc1cc2ccccc2nc1SCc1ccc(Cl)cc1 | 0 | 0 | 0 | 0 | 0 | 27.2 | 0
O=C(CCC(=O)N(CC(=O)NC1CCCC1)c1cccc(F)c1)Nc1nccs1 | 0 | 0 | 0 | 0 | 0 | 17.9 | 0
O=C(Nc1cccc(-c2csc(Nc3ccc(Cl)cc3)n2)c1)c1cc([N+](=O)[O-])cc(C(F)(F)F)c1 | 0 | 0 | 0 | 0 | 0 | 29 | 0
Clc1ccc(CN2CCN(N=Cc3c4ccccc4cc4ccccc34)CC2)cc1 | 0 | - | 0 | 0 | - | 0 | -
Cc1ccc(SCC(=O)OCC(=O)N(CCC#N)c2ccccc2)cc1C | 0 | 0 | 0 | 0 | 0 | 29.4 | 0
